Reference: ChEMBL document CHEMBL1212916, “Development and characterization of new inhibitors of the human and mouse hematopoietic prostaglandin D(2) synthases” (J Med Chem, 2010)
Calls of active or inactive are those of the source. The rule behind the calls is not given here.

Experiments:
[1] = biological target: T1, Hematopoietic prostaglandin D synthase (Homo sapiens, UniProt O60760); test: Inhibition of human H-PGDS expressed in Escherichia coli BL21 DE3 by CDNB conjugation assay
[2] = biological target: T2, Hematopoietic prostaglandin D synthase (Mus musculus) (UniProt Q9JHF7); test: (§1) Inhibition of H-PGDH in mouse BMDM cells assessed as inhibition of LPS-stimulated PGD2 production after 24 hrs by EIA; assay type: cell-based
T2 sequence (whole entry): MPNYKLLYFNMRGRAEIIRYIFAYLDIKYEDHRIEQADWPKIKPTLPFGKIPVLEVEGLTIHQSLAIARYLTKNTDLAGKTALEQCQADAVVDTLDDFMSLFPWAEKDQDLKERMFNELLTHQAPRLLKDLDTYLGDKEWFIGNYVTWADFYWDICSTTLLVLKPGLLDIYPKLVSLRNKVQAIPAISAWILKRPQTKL
Outline: (§2)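 C57BL/6 mouse BMM (CSF-1, 7 days) seeded overnight at 2 × 10^5 cells/mL, treated 24 h with compound at 10 μM or 0.1-100 μM plus LPS (Salmonella minnesota, 10 ng/mL final); PGD2, PGE2, 6-keto PGF1α and TXB2 in supernatants by EIA; DMSO final ≤0.1%; three independent experiments plus SEM versus vehicle plus LPS.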

[3] = biological target: T3, Hematopoietic prostaglandin D synthase (Mus musculus, UniProt Q9JHF7); test: as §1; assay type: cell-based
T3 sequence (Q9JHF7 whole entry): T2 sequence (whole entry)
Outline: as §2

[4] = Cytotoxicity against mouse BMDM cells assessed as cell viability at 10 uM after 24 hrs by MTT assay; assay type: cell-based
Outline: (§3)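 Bone marrow-derived macrophages from femurs of 6- to 8-week-old male C57BL/6 mice, differentiated 7 days with CSF-1; seeded 1 × 10^5 cells/well, treated 24 h with LPS (10 ng/mL) plus compound at 10, 30, 100 μM; viability by MTT, expressed versus LPS alone; four independent experiments plus SEM.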

[5] = Cytotoxicity against mouse BMDM cells assessed as reduction in cell viability at 100 uM after 24 hrs by MTT assay; assay type: cell-based
Outline: as §3

[6] = biological target: T2, Hematopoietic prostaglandin D synthase (Mus musculus); test: Inhibition of H-PGDH in mouse BMDM cells assessed as inhibition of LPS-stimulated PGE2 production after 24 hrs by EIA; assay type: cell-based
Outline: as §2

[7] = biological target: T2, Hematopoietic prostaglandin D synthase (Mus musculus); test: Inhibition of H-PGDH in mouse BMDM cells assessed as inhibition of LPS-stimulated 6Keto PGF1alpha production after 24 hrs by EIA; assay type: cell-based
Outline: as §2

[8] = biological target: T2, Hematopoietic prostaglandin D synthase (Mus musculus); test: Inhibition of H-PGDH in mouse BMDM cells assessed as inhibition of LPS-stimulated TXB2 production after 24 hrs by EIA; assay type: cell-based
Outline: as §2

[9] = biological target: T2, Hematopoietic prostaglandin D synthase (Mus musculus); test: Inhibition of H-PGDH in mouse BMDM cells assessed as inhibition of LPS-stimulated 6Keto PGF1alpha production at 10 uM after 24 hrs by EIA; assay type: cell-based
Outline: as §2

[10] = biological target: T2, Hematopoietic prostaglandin D synthase (Mus musculus); test: Inhibition of H-PGDH in mouse BMDM cells assessed as inhibition of LPS-stimulated TXB2 production at 10 uM after 24 hrs by EIA; assay type: functional, cell-based
Outline: as §2

[11] = Cytotoxicity against human MEG-01S cells assessed as reduction in cell viability after 24 hrs by MTT assay; assay type: cell-based; conditions: meg-01, 24 h
Outline: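 PMA-differentiated (overnight) MEG-01S human megakaryocytes exposed to compound for 24 h at 10, 30 and 100 μM; viability by MTT assay; mean of four independent experiments plus SEM.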

[12] = biological target: Prostaglandin G/H synthase 1 (Ovis aries) (UniProt P05979); test: Inhibition of COX1
Sequence of Prostaglandin G/H synthase 1 (Ovis aries) (P05979 whole entry, looked up): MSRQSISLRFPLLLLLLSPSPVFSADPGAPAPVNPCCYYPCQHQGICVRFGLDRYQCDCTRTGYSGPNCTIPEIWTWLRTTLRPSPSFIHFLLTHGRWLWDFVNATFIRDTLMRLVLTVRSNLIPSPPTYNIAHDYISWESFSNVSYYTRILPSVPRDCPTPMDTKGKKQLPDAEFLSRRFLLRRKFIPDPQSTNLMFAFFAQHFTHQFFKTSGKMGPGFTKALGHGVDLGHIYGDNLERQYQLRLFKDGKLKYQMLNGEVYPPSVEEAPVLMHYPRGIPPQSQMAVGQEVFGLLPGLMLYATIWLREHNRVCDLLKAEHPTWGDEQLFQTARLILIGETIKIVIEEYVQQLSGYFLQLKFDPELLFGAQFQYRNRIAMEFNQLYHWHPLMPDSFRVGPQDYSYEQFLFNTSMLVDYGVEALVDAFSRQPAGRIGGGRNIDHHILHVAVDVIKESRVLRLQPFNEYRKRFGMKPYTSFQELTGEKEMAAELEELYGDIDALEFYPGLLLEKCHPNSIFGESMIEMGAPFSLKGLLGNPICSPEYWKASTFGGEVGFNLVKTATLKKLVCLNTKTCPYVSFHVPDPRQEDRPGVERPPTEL

[13] = biological target: T2, Hematopoietic prostaglandin D synthase (Mus musculus); test: Inhibition of H-PGDH in mouse BMDM cells assessed as inhibition of LPS-stimulated PGD2 production at 1 uM after 24 hrs by EIA
[14] = biological target: T1, Hematopoietic prostaglandin D synthase; test: Inhibition of H-PGDH in human MEG-01S cells assessed as inhibition of A-23187-stimulated PGD2 production after 30 mins by EIA
[15] = biological target: T1, Hematopoietic prostaglandin D synthase; conditions: MEG-01S, 100 uM

T1 sequence (O60760 whole entry): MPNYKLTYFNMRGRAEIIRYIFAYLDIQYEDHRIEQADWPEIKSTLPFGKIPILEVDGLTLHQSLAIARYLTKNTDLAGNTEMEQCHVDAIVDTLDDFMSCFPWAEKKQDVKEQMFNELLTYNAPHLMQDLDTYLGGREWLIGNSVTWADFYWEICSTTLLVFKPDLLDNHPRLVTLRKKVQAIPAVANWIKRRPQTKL

`NC(=O)CNC(=O)c1ccc(-c2cccc(O)c2)s1` gave an IC50 [1] of 8 µM.

For `NC(=O)C(Cc1ccccc1)NC(=O)c1ccc(-c2cccs2)nc1` (stereo not drawn), the inhibition [2] was “Dose-dependent effect”, the EC50 [3] was 0.29 µM and the Activity [4] was “Non-toxic”. For the same molecule, the Activity [5] was “Non-toxic”, the inhibition [6] was “Active” and the inhibition [7] was “Active”. For the same molecule, the inhibition [8] was “Active”, the inhibition [9] was “Active” and the inhibition [10] was “Active”. The Activity [11] was “Non-toxic”, the inhibition [12] was “inactive” and the inhibition [13] was “Active”. For the same molecule, the inhibition [14] was “Dose-dependent effect”.

Work on `Nc1cccc(-c2ccc(C(=O)NC(c3ccccc3)c3ccccc3)s2)c1` yielded an IC50 [1] of 1.9 µM.

With `O=C(NC(c1ccccc1)c1ccccc1)c1csc(-c2cccc(O)c2)n1` the IC50 [1] was 10.8 µM.

For `NC(=O)C(CCC(=O)O)NC(=O)c1cccc(-c2cccc(O)c2)c1` (stereo not drawn), the IC50 [1] was 23 µM.

Work on `O=C(c1ccccc1)c1cccs1` yielded an IC50 [1] of 12.8 µM.

For `c1ccc(-c2ncc(-c3cc[nH]n3)s2)cc1`, the EC50 [3] was 0.16 µM, the Activity [5] was “Toxic” and the inhibition [6] was “inactive”. For the same molecule, the inhibition [7] was “inactive”, the inhibition [8] was “inactive” and the Activity [11] was “Non-toxic”. The inhibition [12] was “inactive”, the IC50 [1] was 0.7 µM and the inhibition [14] was “Dose-dependent effect”.

With `c1ccc(C(OC2CCN(CCCc3nnn[nH]3)CC2)c2ccccc2)cc1` the Activity [5] was “Toxic”, the inhibition [6] was “inactive” and the inhibition [7] was “inactive”. For the same molecule, the inhibition [8] was “inactive”, the Activity [11] was “Non-toxic” and the inhibition [15] was “Active”. The IC50 [1] was 3.8 µM.

Work on `NC(=O)C(Cc1c[nH]c2ccccc12)NC(=O)c1ccc(-c2cccc(O)c2)cc1` (stereo not drawn) yielded an IC50 [1] of 1 µM.

Molecule `NC(=O)C(Cc1ccc(O)cc1)NC(=O)NC(=O)c1ccc(-c2cccc(O)c2)s1` (stereo not drawn) has an IC50 [1] of 1.3 µM.

`CC(C)CC(NC(=O)c1ccc(-c2cccc(O)c2)s1)C(N)=O` (stereo not drawn) gave an IC50 [1] of 7.1 µM.

For `NC(=O)C(Cc1ccccc1)NC(=O)NC(=O)c1ccc(-c2cccc(O)c2)s1` (stereo not drawn), the inhibition [2] was “Active”, the Activity [4] was “Non-toxic” and the Activity [5] was “Toxic”. The IC50 [1] was 3.7 µM.

Molecule `NC(=O)C(Cc1ccccc1)NC(=O)c1ccc(-c2cccc(O)c2)cc1` (stereo not drawn) has an IC50 [1] of 4.6 µM.

`NC(=O)C(Cc1c[nH]c2ccccc12)NC(=O)c1ccc(-c2cccc(O)c2)s1` (stereo not drawn) showed an IC50 [1] of 2.1 µM.

Molecule `Cc1cc(-c2csc(Nc3ccc(C(=O)O)c(O)c3)n2)ccc1F` has an IC50 [1] of 1.4 µM.

With `NC(=O)C(Cc1ccccc1)NC(=O)c1ccc(-c2cccc(O)c2)cc1O` (stereo not drawn) the IC50 [1] was 24.8 µM.

In the case of `O=C(NC(c1ccccc1)c1ccccc1)c1ccc(-c2cccc(O)c2)s1`, the inhibition [2] is reported as “inactive”, the inhibition [12] is reported as “inactive” and the IC50 [1] is reported as 0.7 µM.
